# Compound activity as filed in PubChem.
# A selection: hits, their analogues and other compounds. The true share with any hit is near 29%.
# CYP2C9 inh: human CYP2C9 inhibition; inhibition, % at 5 µM; CYP2C9 Supersomes, luciferin-H conversion, luminescence; P11712; actives 20% (n = 96,000);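 active means blocking of liver enzyme CYP2C9 beyond about 50% at 5 µM, limit read from the data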
# CYP2C19 inhib: blocks human cytochrome P450 2C19; P33261; CYP2C19 Supersomes, luciferin-H EGE luminescence, 30 min; inhibition, % at 5 µM; actives 21% (n = 96,000); AID 778;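 active means CYP2C19 inhibition above a set limit at 5 µM in the primary screen, cut at about 50% in these data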;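 further: plate controls were negative control wells for no effect and 2.5 mM tranylcypromine positive control for full effect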
# Target sequence (P33261 whole entry, looked up): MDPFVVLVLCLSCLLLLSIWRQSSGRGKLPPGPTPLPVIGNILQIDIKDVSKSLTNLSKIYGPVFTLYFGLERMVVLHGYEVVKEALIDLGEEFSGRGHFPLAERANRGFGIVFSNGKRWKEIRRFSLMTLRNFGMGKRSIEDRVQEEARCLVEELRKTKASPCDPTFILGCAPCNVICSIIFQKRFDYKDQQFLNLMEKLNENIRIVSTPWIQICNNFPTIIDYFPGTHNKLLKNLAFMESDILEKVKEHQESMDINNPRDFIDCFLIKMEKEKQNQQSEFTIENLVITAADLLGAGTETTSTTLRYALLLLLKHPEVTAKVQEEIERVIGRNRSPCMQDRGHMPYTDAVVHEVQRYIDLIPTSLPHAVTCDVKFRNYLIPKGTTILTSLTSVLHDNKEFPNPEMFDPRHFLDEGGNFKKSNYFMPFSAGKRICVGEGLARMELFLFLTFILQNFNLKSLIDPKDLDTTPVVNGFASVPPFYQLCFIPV
# E coli WT exp: E. coli BW25113 growth inhibition, expanded screen; OD600 absorbance; growth inhibition, % at 100 µM; actives 0.15% (n = 98,000);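 active means growth inhibition above about 50% at one test dose, limit read from the data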;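 further: growth measured after 20 h incubation at 37 °C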
# tolC growth inh: blocks growth of E. coli BW25113 tolC mutant; OD615; growth inhibition, % at 10 µM (by protocol); AID 573; actives 2.2% (n = 65,000);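 active means growth inhibition at or above a cutoff equal to the mean over every tested compound plus 3 SD, cut at about 60% in these data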;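 further: growth measured after 20 h incubation at 37 °C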
#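 Signal: optical density read at 615 nm; Assay system: E. coli ΔtolC::kan strain BW25113; Times: 20 h incubation with compound, 37 °C; Dosing: 10 µM final, single dose.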
# CYP2C9 act: increases human cytochrome P450 2C9 activity; recombinant CYP2C9, luciferin-H conversion, luminescence; stronger effect = higher value; factor 1 = untreated enzyme, 0 = blocked; activation factor at 5 µM; actives 1.4% (n = 96,000); AID 1024;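 active means activation factor of 2 or more for CYP2C9 at a 5 µM dose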;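 further: 0 = sulfaphenazole-blocked wells and 1 = vehicle-only wells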
# CYP2C19 act: activators of human cytochrome P450 2C19 | P33261 | recombinant CYP2C19, luciferin-H EGE luminescence; stronger effect = higher value; 0 = fully inhibited enzyme, 1 = untreated enzyme | activation factor at 5 µM | 96,000 tested, under 10 active | AID 1025;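 active means activation factor of at least 2 at 5 µM in the primary screen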;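 further: 0 = wells with 2.5 mM tranylcypromine and 1 = vehicle-only wells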
# Active calls of the source: *; / = no result shown.
SMILES,CYP2C9 inh,CYP2C19 inhib,E coli WT exp,tolC growth inh,CYP2C9 act,CYP2C19 act
Cc1cc(NC(=O)CSc2c3c(nc4ccccc24)CCC3)no1,56*,55*,10,-1,0.4,0.5
CC(=O)c1cc(C)ccc1OC(=O)c1cccc2nc(C)oc12,61*,57*,3,-7,0.4,0.4
CC(C)N(Cc1nc(-c2ccc(Cl)cc2)no1)C(=O)C(c1ccccc1)c1ccccc1,54*,38,-20,/,0.5,0.6
N#Cc1ccc(CSc2nnc(-c3cccc(S(=O)(=O)N4CCCCC4)c3)o2)cc1,19,20,-12,19,0.8,0.8
Cc1cccc(NC(=O)CSc2nc3ccc(NC(=O)CSc4nnnn4-c4ccccc4)cc3s2)c1C,68*,19,-5,/,0.3,0.8
COC(=O)Cc1c(C)nc2nc(-c3ccco3)[nH]n2c1=O,/,/,-13,2,/,/
Cc1cc(-n2c(C)cc(C(=O)CSc3ccc4c(c3)OCCO4)c2C)no1,31,89*,-18,47,0.7,0.1
Cc1cc(C)nc(NS(=O)(=O)c2ccccc2)n1,-18,-18,-2,-13,1.2,1.2
CCCCn1nnnc1SCC(=O)Nc1ccc(C)cc1,36,71*,-1,-11,0.6,0.3
CN(C)S(=O)(=O)c1ccc(S(=O)(=O)N(Cc2ccccn2)Cc2ccco2)cc1,/,/,/,7,/,/
COc1ccc(OCC(=O)N(C)Cc2ccccc2)cc1,12,97*,2,-7,0.9,0
CCn1c(O)c(C=Nc2ccccc2)n(-c2ccccc2)c1=S,2,13,-7,/,1,0.9
CCCC(=O)Nc1cc(C)c(NC(=O)c2ccccn2)cn1,-3,54*,0,-4,1,0.5
O=C(O)CCSc1nc(C(F)(F)F)cc(=O)n1-c1ccccc1,12,2,2,/,0.9,1
O=C(OC(C(=O)NC1CCCC1)c1ccncc1)C1=Cc2ccccc2OC1 (stereo not given),74*,89*,-4,/,0.3,0.1
CCOC(=O)CSc1nc(-c2ccccc2)nc2c1oc1ccccc12,-6,-15,-6,/,1.1,1.1
O=C1c2ccccc2C(=O)N1c1ccc(Cl)cn1,8,8,-3,/,0.9,0.9
CCOC(=O)c1c(C)c(C(=O)NCCCN2CCCC2=O)c(C)n1CC,-10,-8,-5,-8,1.1,1.1
O=C(CN1C(=O)CCS(=O)(=O)c2ccccc21)NCc1ccc2c(c1)OCO2,2,90*,7,-7,1,0.1
O=C(c1cccc(S(=O)(=O)N2CCCCC2)c1)N1CCN(S(=O)(=O)c2ccc(F)cc2)CC1,41,35,1,/,0.6,0.6
Nc1nc(CN2CCN(c3cccc(Cl)c3)CC2)nc(N2CCCc3ccccc32)n1,22,41,-6,100*,0.8,0.6
COc1ccccc1NC(=O)COC(=O)c1ccc(S(=O)(=O)NCc2ccco2)cc1,82*,7,-7,-6,0.2,0.9
O=C(CN1CCOCCOCCOCC1)Nc1ccccc1,-14,-1,2,/,1.1,1
CCn1ncc(/C=N\NC(=O)c2csc3ccccc23)c1C,-32,13,3,/,1.3,0.9
COC(=O)c1ccc(C)c(NC(=O)Cc2coc3cc(OC)ccc23)c1,98*,95*,-8,10,0,0
SMILES,CYP2C9 inh,CYP2C19 inhib,E coli WT exp,tolC growth inh,CYP2C9 act,CYP2C19 act
O=C(NCc1ccco1)c1cccc(NC(=O)c2ccccc2)c1,93*,38,9,11,0.1,0.6
CNc1ccccc1-n1ccc(-c2ccccc2)n1,29,72*,6,26,0.7,0.3
CCOc1ccc(-n2c(COc3ccccc3)nnc2SCC(N)=O)cc1,37,76*,5,-8,0.6,0.2
Clc1ccc(OCCSc2ncccn2)cc1,20,29,13,/,0.8,0.7
Cn1c(CCNC(=O)c2ccco2)nc2cc(NS(=O)(=O)c3ccccc3)ccc21,56*,31,2,-24,0.4,0.7
CCCNC(=O)c1ccccc1NC(=O)C1COc2ccccc2O1 (stereo not given),31,59*,-4,/,0.7,0.4
CCCCc1cc(=O)oc2cc(OCc3nn[nH]n3)c(Cl)cc12,80*,44,8,27,0.2,0.6
O=c1[nH]c(C2CCCN(S(=O)(=O)c3ccccc3)C2)nc2c1nnn2Cc1ccccc1F (stereo not given),/,/,-1,29,/,/
CC(C)(C)NS(=O)(=O)c1ccc(OCC(=O)Nc2ccc3c(c2)OCCO3)cc1,47,38,-3,5,0.5,0.6
CCCCC(=O)Nc1ccc(NC(=O)C2CC2)nc1,/,/,2,-14,/,/
CC(C)COP(=O)(c1ccc(N(C)C)cc1)C(O)c1ccccn1 (stereo not given),17,67*,1,-17,0.8,0.3
COc1ccc(-c2noc(-c3ccccc3-c3ccccc3)n2)cc1OC,67*,36,-9,19,0.3,0.6
CC1=CC(C)(C)N(C(=O)c2ccccc2)c2ccccc21,14,28,5,49,0.9,0.7
O=S(=O)(c1cccc(C(F)(F)F)c1)N1CCC(c2cc(-c3cccc4ccccc34)n[nH]2)CC1,9,6,-5,/,0.9,0.9
c1ccc(Cn2c(Sc3nnnn3-c3ccccc3)nnc2-c2ccccc2)cc1,28,18,-8,-6,0.7,0.8
CCOc1ccc(OCCSc2nnnn2C2CCCCC2)cc1,88*,57*,-2,65*,0.1,0.4
O=C(NNC(=S)Nc1cccc2ccccc12)c1cccc(Br)c1,96*,91*,11,/,0,0.1
CCCC(=O)Nc1cc(-c2nn(C)c(=O)c3ccccc23)ccc1N1CCCCC1,/,/,/,42,/,/
CCOc1ccc(Cn2c(C)nc([N+](=O)[O-])c2SCC(O)CCl)cc1[N+](=O)[O-] (stereo not given),61*,76*,4,/,0.4,0.2
CCOC(=O)N1CCN(C(=O)C2CCCCC2)CC1,25,32,-1,/,0.8,0.7
CC(=O)c1c(COC(=O)c2cccnc2)nc2ccccc2[n+]1[O-],5,48,-1,19,0.9,0.5
CCCOc1ccc(Cn2c(C)nc([N+](=O)[O-])c2SCC(O)COC)cc1[N+](=O)[O-] (stereo not given),43,42,8,/,0.6,0.6
C(=C\c1nc2ccccc2[nH]1)/c1ccccc1,60*,72*,39,/,0.4,0.3
Cc1cccc(C)c1NC(=O)C(NC=O)c1ccc(Cl)cc1 (stereo not given),-5,58*,-2,/,1.1,0.4
CCOC(=O)c1cnc(SC)nc1Oc1cccc(NS(=O)(=O)c2ccccc2)c1,82*,18,-23,/,0.2,0.8
CCOc1ccccc1NC(=O)C1CC2CCCC(C1)C2=O (stereo not given),-93,16,3,-10,1.9,0.8
O=C(c1ccco1)N1CCN(C(=O)c2cccc3c2C(=O)N(Cc2cccnc2)C3)CC1,-5,19,1,-2,1.1,0.8
CC(=O)NCCc1ccc(S(=O)(=O)NCc2ccc3c(c2)OCO3)cc1,47,61*,2,-5,0.5,0.4
